Values joined by “and” are separate entries in the source; they are usually repeats but may differ in a detail not shown here. Equal entries are not always repeated. Active and inactive are the calls of the source. The rule behind the calls is not given here.
Tests used:
Calf thymus DNA [1] = assay: DNA dissociation constant from calf thymus; assay type: functional; conditions: Bos taurus
Summary of the method: (§1)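 Stopped-flow SDS-sequestration assay. Sonicated calf thymus DNA (400 µM base pairs) and 20 µM drug in 0.1 SHE buffer (2 mM HEPES, 10 µM EDTA, 99.4 mM NaCl, pH 7.0) were mixed 1:1 with 20 mM SDS at 20 °C. Absorbance decay was deconvoluted into exponential time constants by curve stripping. At least six runs were averaged; ratios were taken between time constants.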

Calf thymus DNA [2] = assay: Ratio T3/T2 of DNA dissociation constant from calf thymus; assay type: functional; conditions: Bos taurus; summary of the method: as §1
Nucleic Acid = assay: Difference between log K of (AT) and log K of (GC) DNA binding; assay type: nucleic-acid assay
Calf thymus DNA [3] = assay: Ratio T2/T1 of DNA dissociation constant from calf thymus; assay type: functional; conditions: Bos taurus; summary of the method: as §1
P388 [4] = assay: Compound administered intraperitoneally was evaluated for optimal dose (OD) given per day after inoculation of 10e 6 P388 leukemia cells for highest nontoxic dose; assay type: functional, Mus musculus
P388 [5] = assay: Percentage increase in life span treated animals over those of controls injected with P388 leukemia cells; NA means no activity (ILS<20%) at all dose levels; assay type: functional; conditions: Mus musculus
Calf thymus DNA [6] = assay: Logarithm of association constant for binding to DNA by ethidium displacement; assay type: nucleic-acid assay; conditions: Bos taurus
Calf thymus DNA [7] = assay: DNA dissociation constant was determined from calf thymus; assay type: functional; conditions: Bos taurus; summary of the method: as §1
P388 [8] = assay: Percentage increase in life span treated animals over those of controls injected with P388 leukemia cells; NA means no activity (ILS <20%) at all dose levels; assay type: functional; conditions: Mus musculus
Calf thymus DNA [9] = assay: Ratio T4/T3 of DNA dissociation constant from calf thymus; assay type: functional; conditions: Bos taurus; summary of the method: as §1
P388 [10] = assay: Percentage increase in life span treated animals over those of controls injected with P388 leukemia cells;NA means no activity (ILS<20%) at all dose levels; assay type: functional; conditions: Mus musculus
L1210 = assay: Evaluated for concentration which when added to cultures of L1210 leukemia cells for a period of 70 hr reduces cell numbers of 50% of control cultures; assay type: functional, cell-based; conditions: Mus musculus, L1210, 70 h
Calf thymus DNA [11] = assay: Dissociation constant of poly(dG-dC)DNA in calf thymus; assay type: functional; conditions: Bos taurus
Calf thymus DNA [12] = assay: Ratio T3/T2 of DNA dissociation constant of poly(dG-dC) from calf thymus; assay type: functional; conditions: Bos taurus
Calf thymus DNA [13] = assay: Dissociation constant of poly(dG-dC)DNA binding in calf thymus; assay type: functional; conditions: Bos taurus
Calf thymus DNA [14] = assay: Ratio T2/T1 of DNA dissociation constant of poly(dG-dC) from calf thymus; assay type: functional; conditions: Bos taurus
P388 [15] = assay: Percentage increase in life span treated animals over those of controls injected with P388 leukemia cells; assay type: functional, Mus musculus
[16] = test system: L1210 (mouse leukemia cells); assay: Ability to inhibit growth of mouse leukemia L1210 cells
P388 [17] = assay: Percentage increase in life span treated animals over those of controls injected with P388 leukemia cells; Na means no activity (ILS<20%) at all dose levels; assay type: functional; conditions: Mus musculus
Calf thymus DNA [18] = assay: Ratio of DNA dissociation constant from calf thymus; assay type: functional; conditions: Bos taurus; summary of the method: as §1

## CN(C)CCNC(=O)c1ccc2nc3ccccc3c(N)c2c1
Calf thymus DNA [1]
  Time constant T1: 10 ms
  Time constant T3: 90 ms
Calf thymus DNA [2]
  Ratio: 3.37
Nucleic Acid
  Log K delta: 0.47
Calf thymus DNA [3]
  Ratio: 2.7
P388 [4]
  OD: 12.5 mg/kg
P388 [5]
  ILS: inactive
Calf thymus DNA [6]
  Log K: 7.08 and 7.55
Calf thymus DNA [7]
  Time constant T2: 27 ms

## COc1ccc2nc3c(C(=O)NCCN(C)C)cccc3c(N)c2c1
Calf thymus DNA [1]
  Time constant T1: 9 ms
  Time constant T3: 64 ms
  Time constant T4: 330 ms
P388 [8]
  ILS: inactive
Calf thymus DNA [9]
  Ratio: 5.2
Calf thymus DNA [2]
  Ratio: 2.6
Nucleic Acid
  Log K delta: 0.02
Calf thymus DNA [3]
  Ratio: 2.8
Calf thymus DNA [6]
  Log K: 7.64 and 7.66
Calf thymus DNA [7]
  Time constant T2: 25 ms

## Nc1c2ccccc2nc2c(C(=O)NCCN3CCOCC3)cccc12
Calf thymus DNA [1]
  Time constant T1: 4 ms
  Time constant T3: 135 ms
  Time constant T4: 590 ms
Calf thymus DNA [9]
  Ratio: 4.4
Calf thymus DNA [2]
  Ratio: 3.3
Nucleic Acid
  Log K delta: 0.29
Calf thymus DNA [3]
  Ratio: 10
P388 [4]
  OD: 30 mg/kg
P388 [10]
  ILS: inactive
Calf thymus DNA [6]
  Log K: 7.29 and 7.58
Calf thymus DNA [7]
  Time constant T2: 40 ms

## COc1cccc2nc3c(C(=O)NCCN(C)C)cccc3c(N)c12
Calf thymus DNA [1]
  Time constant T1: 6 ms
  Time constant T3: 168 ms
P388 [8]
  ILS: inactive
Calf thymus DNA [2]
  Ratio: 5.6
Nucleic Acid
  Log K delta: -0.18
Calf thymus DNA [3]
  Ratio: 5
Calf thymus DNA [6]
  Log K: 7.68 and 7.55
Calf thymus DNA [7]
  Time constant T2: 30 ms

## CN(C)CCCCCCNC(=O)c1cccc2c(N)c3ccccc3nc12
Calf thymus DNA [1]
  Time constant T1: 4 ms
  Time constant T3: 80 ms
Calf thymus DNA [2]
  Ratio: 4.2
Nucleic Acid
  Log K delta: -0.01
Calf thymus DNA [3]
  Ratio: 4.8
Calf thymus DNA [6]
  Log K: 7.41 and 7.4
Calf thymus DNA [7]
  Time constant T2: 19 ms

## CN(C)CCCCNC(=O)c1cccc2c(N)c3ccccc3nc12
L1210
  IC50: 0.43 µM
Calf thymus DNA [11]
  Time constant T2: 26 ms
  Time constant T3: 86 ms
Calf thymus DNA [1]
  Time constant T1: 4 ms
  Time constant T3: 52 ms
Calf thymus DNA [12]
  Ratio: 3.3
Calf thymus DNA [2]
  Ratio: 3.3
Nucleic Acid
  Log K delta: -0.06
Calf thymus DNA [3]
  Ratio: 4
Calf thymus DNA [13]
  Time constant T1: 4 ms
Calf thymus DNA [14]
  Ratio: 6.5
Calf thymus DNA [6]
  Log K: 7.49 and 7.43
Calf thymus DNA [7]
  Time constant T2: 16 ms

## Nc1c2ccccc2nc2ccccc12 [AMINACRINE]
L1210
  IC50: 2.6 µM
Calf thymus DNA [1]
  Time constant T1: 2.5 ms
Nucleic Acid
  Log K delta: 0.07
Calf thymus DNA [3]
  Ratio: 6.3
P388 [4]
  OD: 20 mg/kg
Calf thymus DNA [6]
  Log K: 6.08 and 6.11
Calf thymus DNA [7]
  Time constant T2: 15 ms

## CN(C)CCCCCNC(=O)c1cccc2c(N)c3ccccc3nc12
Calf thymus DNA [1]
  Time constant T1: 4 ms
  Time constant T3: 58 ms
Calf thymus DNA [2]
  Ratio: 3.6
Nucleic Acid
  Log K delta: 0
Calf thymus DNA [3]
  Ratio: 4
Calf thymus DNA [6]
  Log K: 7.45
Calf thymus DNA [7]
  Time constant T2: 16 ms

## CN(C)CCNC(=O)c1ccc2c(N)c3ccccc3nc2c1
Calf thymus DNA [1]
  Time constant T1: 6 ms
  Time constant T3: 98 ms
Calf thymus DNA [2]
  Ratio: 3.6
Nucleic Acid
  Log K delta: 0.48
Calf thymus DNA [3]
  Ratio: 4.5
P388 [4]
  OD: 250 mg/kg
P388 [5]
  ILS: inactive
Calf thymus DNA [6]
  Log K: 7.18 and 7.66
Calf thymus DNA [7]
  Time constant T2: 27 ms

## COc1ccc2c(N)c3ccccc3nc2c1C(=O)NCCN(C)C
Calf thymus DNA [1]
  Time constant T1: 7 ms
  Time constant T3: 87 ms
P388 [8]
  ILS: inactive
Calf thymus DNA [2]
  Ratio: 4.4
Nucleic Acid
  Log K delta: -0.09
Calf thymus DNA [3]
  Ratio: 2.9
Calf thymus DNA [6]
  Log K: 7.21 and 7.12
Calf thymus DNA [7]
  Time constant T2: 20 ms

## COc1cccc2c(N)c3cccc(C(=O)NCCN(C)C)c3nc12
Calf thymus DNA [1]
  Time constant T1: 17 ms
  Time constant T3: 299 ms
  Time constant T4: 1080 ms
P388 [15]
  ILS: 81
Calf thymus DNA [9]
  Ratio: 3.6
Calf thymus DNA [2]
  Ratio: 4.3
Nucleic Acid
  Log K delta: 0.21
Calf thymus DNA [3]
  Ratio: 4.1
Calf thymus DNA [6]
  Log K: 7.62 and 7.83
Calf thymus DNA [7]
  Time constant T2: 69 ms

## COc1ccc2c(N)c3cccc(C(=O)NCCN(C)C)c3nc2c1
Calf thymus DNA [1]
  Time constant T1: 26 ms
  Time constant T3: 271 ms
  Time constant T4: 1000 ms
P388 [8]
  ILS: inactive
Calf thymus DNA [9]
  Ratio: 3.7
Calf thymus DNA [2]
  Ratio: 3.3
Nucleic Acid
  Log K delta: 0.38
Calf thymus DNA [3]
  Ratio: 3.2
Calf thymus DNA [6]
  Log K: 7.33 and 7.71
Calf thymus DNA [7]
  Time constant T2: 83 ms

## CN(C)CCNS(=O)(=O)c1cccc2c(N)c3ccccc3nc12
Calf thymus DNA [1]
  Time constant T1: 5 ms
[16]
  IC50: 13 µM
Calf thymus DNA [3]
  Ratio: 4.2
P388 [4]
  OD: 65 mg/kg
P388 [17]
  ILS: inactive
Calf thymus DNA [7]
  Time constant T2: 21 ms

## CN(C)CCCNC(=O)c1cccc2c(N)c3ccccc3nc12
Calf thymus DNA [1]
  Time constant T1: 4 ms
  Time constant T3: 44 ms
Calf thymus DNA [2]
  Ratio: 2.9
Nucleic Acid
  Log K delta: 0.09
Calf thymus DNA [3]
  Ratio: 3.8
P388 [4]
  OD: 50 mg/kg
P388 [5]
  ILS: inactive
Calf thymus DNA [6]
  Log K: 7.51 and 7.6
Calf thymus DNA [7]
  Time constant T2: 15 ms

## Nc1c2ccccc2nc2c(C(=O)NCCNCCO)cccc12
Calf thymus DNA [1]
  Time constant T1: 5 ms
  Time constant T3: 49 ms
  Time constant T4: 214 ms
P388 [15]
  ILS: 73
Nucleic Acid
  Log K delta: 0.39
P388 [4]
  OD: 20 mg/kg
Calf thymus DNA [18]
  Ratio: 3.4 and 2.9 and 4.4
Calf thymus DNA [6]
  Log K: 7.34 and 7.73
Calf thymus DNA [7]
  Time constant T2: 17 ms

## COc1ccc(C(=O)NCCN(C)C)c2nc3ccccc3c(N)c12
L1210
  IC50: 0.0006 µM
Calf thymus DNA [1]
  Time constant T1: 22 ms
  Time constant T3: 355 ms
  Time constant T4: 2270 ms
P388 [15]
  ILS: 27
Calf thymus DNA [9]
  Ratio: 6.4
Calf thymus DNA [2]
  Ratio: 3.5
Nucleic Acid
  Log K delta: 0.21
Calf thymus DNA [3]
  Ratio: 4.6
Calf thymus DNA [6]
  Log K: 7.31 and 7.52
Calf thymus DNA [7]
  Time constant T2: 102 ms

## CN(C)CCN(C)C(=O)c1cccc2c(N)c3ccccc3nc12
L1210
  IC50: 5.3 µM
Calf thymus DNA [1]
  Time constant T1: 2 ms
P388 [8]
  ILS: inactive
Nucleic Acid
  Log K delta: 0
Calf thymus DNA [3]
  Ratio: 5.5
P388 [4]
  OD: 30 mg/kg
Calf thymus DNA [6]
  Log K: 6.37
Calf thymus DNA [7]
  Time constant T2: 11 ms

## CCN(CC)CCNC(=O)c1cccc2c(N)c3ccccc3nc12
Calf thymus DNA [1]
  Time constant T1: 3 ms
  Time constant T3: 51 ms
  Time constant T4: 280 ms
P388 [15]
  ILS: 70
Calf thymus DNA [9]
  Ratio: 5.5
Calf thymus DNA [2]
  Ratio: 3.9
Nucleic Acid
  Log K delta: 0.33
Calf thymus DNA [3]
  Ratio: 4.3
P388 [4]
  OD: 5.9 mg/kg
Calf thymus DNA [6]
  Log K: 7.26 and 7.59
Calf thymus DNA [7]
  Time constant T2: 13 ms

## CN(C)CCNC(=O)c1cccc2c(N)c3ccccc3nc12
P388 [15]
  ILS: 98

## COc1cc(C(=O)NCCN(C)C)c2nc3ccccc3c(N)c2c1
Calf thymus DNA [1]
  Time constant T1: 20 ms
  Time constant T3: 311 ms
  Time constant T4: 2050 ms
P388 [15]
  ILS: 72
Calf thymus DNA [9]
  Ratio: 6.6
Calf thymus DNA [2]
  Ratio: 3.9
Nucleic Acid
  Log K delta: 0.76
Calf thymus DNA [3]
  Ratio: 4
Calf thymus DNA [7]
  Time constant T2: 79 ms

Source: ChEMBL document CHEMBL1123739, “Relationships between DNA-binding kinetics and biological activity for the 9-aminoacridine-4-carboxamide class of antitumor agents” (J Med Chem, 1987)
